From ChEMBL document CHEMBL4350958, “Rational Design of Short Peptide Variants by Using Kunitzin-RE, an Amphibian-Derived Bioactivity Peptide, for Acquired Potent Broad-Spectrum Antimicrobial and Improved Therapeutic Potential of Commensalism Coinfection of Pathogens” (J Med Chem, 2019)

Legend:
Salmonella typhimurium [1] = assay: Bactericidal activity against Salmonella typhimurium C7731 incubated for 24 hrs followed by replating on agar plate and measured after overnight incubation; assay type: functional, Salmonella enterica subsp. enterica serovar Typhimurium; conditions: Salmonella enterica, C7731, 24 h; read-out: MBC>99.9
How it was run: (§1)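 Mid-log bacteria diluted in MHB to (0.5–1) × 10^5 CFU/mL and mixed 1:1 with peptide serially diluted in 0.2% BSA. After 24 h at 37 °C, 50 μL of each mixture was plated on agar and incubated overnight. MBC taken as the lowest concentration killing >99.9% of cells. At least three independent experiments, each with three technical replicates.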

Staphylococcus aureus [2] = assay: Antibacterial activity against Staphylococcus aureus ATCC 29213 measured after 18 to 24 hrs in presence of NaCl; assay type: functional
Candida albicans [3] = assay: Antifungal activity against Candida albicans cgmcc2.2086 measured after 48 hrs in presence of KCl by broth microdilution method; assay type: functional; conditions: cgmcc2.2086, 48 h
Escherichia coli [4] = assay: Bactericidal activity against Escherichia coli ATCC 25922 incubated for 24 hrs followed by replating on agar plate and measured after overnight incubation; assay type: functional; conditions: ATCC 25922, 24 h, read-out: MBC>99.9
How it was run: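 After the 24 h, 37 °C MHB microdilution (0.5–1 × 10^5 CFU mL−1 inoculum, peptides diluted in 0.2% BSA), 50 μL from each well was plated on agar and incubated overnight. MBC was taken as the lowest concentration killing >99.9% of cells. Three or more independent experiments, each with triplicate technical replicates.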

Staphylococcus aureus [5] = assay: Bactericidal activity against methicillin-resistant Staphylococcus aureus ATCC 43300 incubated for 24 hrs followed by replating on agar plate and measured after overnight incubation; assay type: functional; conditions: ATCC 43300, 24 h, read-out: MBC>99.9
How it was run: (§2)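 After the 24 h, 37 °C MHB microdilution MIC assay, 50 μL from each well was plated on agar and incubated overnight. MBC taken as lowest peptide concentration killing >99.9% of cells. At least three independent experiments, each with three technical replicates.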

Escherichia coli [6] = assay: Antibacterial activity against Escherichia coli K99 measured after 24 hrs; assay type: functional; conditions: K99, 24 h
How it was run: (§3)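 Broth microdilution adapted from NCCLS. Mid-log bacteria were diluted in MHB to a final (0.5–1) × 10^5 CFU mL−1. Peptides were serially diluted in 0.2% BSA and mixed with an equal volume of cells. After 24 h at 37 °C, MIC was read at A492 as the lowest concentration inhibiting 95% of growth. At least three independent experiments, each with three technical replicates.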

Escherichia coli [7] = assay: Bactericidal activity against Escherichia coli UB1005 incubated for 24 hrs followed by replating on agar plate and measured after overnight incubation; assay type: functional; conditions: UB1005, 24 h, read-out: MBC>99.9; how it was run: as §1
[8] = Therapeutic index, ratio of MHC10 for hemolytic activity in human RBC to MIC95 against Candida parapsilosis cgmcc2.3989; assay type: toxicity; conditions: human red blood cells (erythrocytes), read-out: TI
How it was run: (§4)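 Therapeutic index = MHC divided by MIC. MHC is the lowest concentration giving >10% lysis of human RBC (1 h, 37 °C, 1-128 µM, A576). MIC is 95% growth inhibition by broth microdilution: bacteria in MHB 24 h at 37 °C; Candida in MOPS-buffered RPMI 1640 at (0.5–1) × 10^3 CFU mL−1, 48 h at 28 °C.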

Staphylococcus aureus [9] = assay: Antibacterial activity against methicillin-resistant Staphylococcus aureus ATCC 43300 measured after 24 hrs; assay type: functional; conditions: ATCC 43300, 24 h
How it was run: (§5)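 Broth microdilution modified from NCCLS. Mid-log bacteria at (0.5–1) × 10^5 CFU mL−1 in MHB, mixed with peptides serially diluted in 0.2% BSA. Incubated 24 h at 37 °C, read at A492. MIC taken as lowest concentration giving 95% growth inhibition. At least three independent experiments, each with three technical replicates.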

Staphylococcus aureus [10] = assay: Antibacterial activity against Staphylococcus aureus ATCC 25923 measured after 24 hrs; assay type: functional; conditions: ATCC 25923, 24 h; how it was run: as §5
Staphylococcus aureus [11] = assay: Antibacterial activity against Staphylococcus aureus ATCC 29213 measured after 18 to 24 hrs in presence of NH4Cl; assay type: functional
How it was run: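 MIC broth microdilution (MHB, 0.2% BSA peptide diluent, A492, 95% inhibition) run in the presence of physiological salts at final concentrations of 6 μM NH4Cl or 8 μM ZnCl2. Three independent assays, each with three technical replicates.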

Candida albicans [12] = assay: Antifungal activity against Candida albicans cgmcc2.2086 measured after 48 hrs in presence of MgCl by broth microdilution method; assay type: functional; conditions: cgmcc2.2086, 48 h
[13] = Cytotoxicity against mouse RAW264.7 cells assessed as cell viability at 2 to 64 uM measured after 18 to 24 hrs by MTT assay relative to control; assay type: cell-based; conditions: RAW264.7 cells, read-out: Activity
How it was run: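 MTT assay: RAW264.7 cells seeded at 1.0–2.0×10^4 per well and exposed to peptide (2–64 µM) for 18–24 h at 37 °C in 5% CO2. MTT (0.5 mg/mL) added for 4 h, formazan dissolved in DMSO, read at 570 nm. At least three independent experiments with triplicate wells.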

Candida albicans [14] = assay: Antifungal activity against Candida albicans cgmcc2.2086 measured after 48 hrs by broth microdilution method; assay type: functional; conditions: cgmcc2.2086, 48 h
How it was run: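 Modified CLSI M27-A2 microdilution. Yeast colonies were diluted in MOPS-buffered RPMI 1640 to a final (0.5–1) × 10^3 CFU mL−1 and mixed with an equal volume of peptide serially diluted in 0.2% BSA. After 48 h at 28 °C, MIC was read at A492 as the lowest concentration inhibiting 95% of growth. At least three independent experiments, each with three technical replicates.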

Escherichia coli [15] = assay: Bactericidal activity against Escherichia coli K88 incubated for 24 hrs followed by replating on agar plate and measured after overnight incubation; assay type: functional; conditions: K88, 24 h, read-out: MBC>99.9; how it was run: as §1
[16] = system: Staphylococcus epidermidis; assay: Antibacterial activity against Staphylococcus epidermidis ATCC 12228 measured after 24 hrs; assay type: functional; conditions: ATCC 12228, 24 h; how it was run: as §3
[17] = Therapeutic index, ratio of MHC10 for hemolytic activity in human RBC to MIC95 against Staphylococcus epidermidis ATCC 12228; assay type: toxicity; conditions: human red blood cells (erythrocytes), read-out: TI; how it was run: as §4
Candida albicans [18] = assay: Antifungal activity against Candida albicans cgmcc2.2086 measured after 48 hrs in presence of CaCl by broth microdilution method; assay type: functional; conditions: cgmcc2.2086, 48 h
Staphylococcus aureus [19] = assay: Bactericidal activity against Staphylococcus aureus ATCC 29213 incubated for 24 hrs followed by replating on agar plate and measured after overnight incubation; assay type: functional; conditions: ATCC 29213, 24 h, read-out: MBC>99.9; how it was run: as §2
[20] = Therapeutic index, ratio of MHC10 for hemolytic activity in human RBC to MIC95 against methicillin-resistant Staphylococcus aureus ATCC 43300; assay type: toxicity; conditions: human red blood cells (erythrocytes), read-out: TI; how it was run: as §4
Salmonella typhimurium [21] = assay: Antibacterial activity against Salmonella typhimurium ATCC 14028 measured after 24 hrs; assay type: functional, Salmonella enterica subsp. enterica serovar Typhimurium; conditions: Salmonella enterica, ATCC 14028, 24 h; how it was run: as §3
[22] = system: Staphylococcus epidermidis; assay: Bactericidal activity against Staphylococcus epidermidis ATCC 12228 incubated for 24 hrs followed by replating on agar plate and measured after overnight incubation; assay type: functional; conditions: ATCC 12228, 24 h, read-out: MBC>99.9; how it was run: as §1
Escherichia coli [23] = assay: Antibacterial activity against Escherichia coli ATCC 25922 measured after 18 to 24 hrs in presence of MgCl2; assay type: functional

| Substance | MBC (Salmonella typhimurium [1]) | MIC95 (Staphylococcus aureus [2]) | MIC95 (Candida albicans [3]) | MBC (Escherichia coli [4]) | MBC (Staphylococcus aureus [5]) | MIC95 (Escherichia coli [6]) | MBC (Escherichia coli [7]) | selectivity ratio [8] | MIC95 (Staphylococcus aureus [9]) | MIC95 (Staphylococcus aureus [10]) | MIC95 (Staphylococcus aureus [11]) | MIC95 (Candida albicans [12]) | viability at up to 64 µM [13] | MIC95 (Candida albicans [14]) | MBC (Escherichia coli [15]) | MIC95 [16] | selectivity ratio [17] | MIC95 (Candida albicans [18]) | MBC (Staphylococcus aureus [19]) | selectivity ratio [20] | further results |
| --- | --- | --- | --- | --- | --- | --- | --- | --- | --- | --- | --- | --- | --- | --- | --- | --- | --- | --- | --- | --- | --- |
| H-AARIILRYRFR-NH2 | 8 µM | > 128 µM | 64 µM | 16 µM | 8 µM | 4 µM | 8 µM | 8 | 4 µM | 8 µM | 4 µM | 64 µM | 90 to 100% | 32 µM | 8 µM | 2 µM | 64 | 128 µM | 8 µM | 64 | MIC95 (Salmonella typhimurium [21]): 8 µM; MBC [22]: 4 µM; MIC95 (Escherichia coli [23]): 64 µM |
| H-AARRILRWIFR-NH2 | 8 µM | 64 µM | 16 µM | 4 µM | 8 µM | 4 µM | 4 µM | 40.3 | 8 µM | 8 µM | 8 µM | 16 µM | 90 to 100% | 8 µM | 8 µM | 4 µM | 45.2 | 128 µM | 8 µM | 45.2 | MIC95 (Salmonella typhimurium [21]): 4 µM; MBC [22]: 8 µM; MIC95 (Escherichia coli [23]): 8 µM |
